Data reported in BindingDB's records for doi:10.1016/j.ejmech.2015.10.033 (Kyungpook National University, 2015).

molecular target: T1, Polyphenol oxidase 2 (Agaricus bisporus, UniProt O42713); assay: Non-competitive inhibition of mushroom tyrosinase using L-tyrosine as substrate by Lineweaver-Burk plots analysis
T1 sequence (O42713 whole entry): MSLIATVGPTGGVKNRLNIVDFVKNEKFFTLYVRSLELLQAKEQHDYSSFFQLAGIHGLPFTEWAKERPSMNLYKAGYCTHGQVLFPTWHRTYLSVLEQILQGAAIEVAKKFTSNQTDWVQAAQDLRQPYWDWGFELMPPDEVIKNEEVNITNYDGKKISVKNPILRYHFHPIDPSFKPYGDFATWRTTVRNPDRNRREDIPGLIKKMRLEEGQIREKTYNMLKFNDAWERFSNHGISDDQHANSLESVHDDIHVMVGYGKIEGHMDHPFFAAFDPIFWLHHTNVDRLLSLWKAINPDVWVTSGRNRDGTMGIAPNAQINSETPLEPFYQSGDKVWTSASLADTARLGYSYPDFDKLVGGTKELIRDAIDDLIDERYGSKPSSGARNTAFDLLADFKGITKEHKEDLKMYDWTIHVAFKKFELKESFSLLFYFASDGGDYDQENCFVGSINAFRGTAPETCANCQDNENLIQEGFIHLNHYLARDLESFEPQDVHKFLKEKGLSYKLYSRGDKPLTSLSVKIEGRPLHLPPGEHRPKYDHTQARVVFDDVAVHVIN
In short: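 Absorbance at 475 nm read at 30 °C in PBS with 5% DMSO. Global nonlinear Michaelis–Menten fitting over four inhibition models gave Vmax, Km, Kic and Kiu, with the model chosen by minimal χ2.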

| SMILES | Ki |
| --- | --- |
| NC(=S)c1cccnc1 [thionicotinamide] | 4300 nM |
| CCc1cc(C(N)=S)ccn1 [CHEBI:4885] | 1900 nM |
| NC(=S)c1ccccn1 | 2700 nM |
| NC(=S)c1ccccc1 | 700 nM |
| CCCc1cc(C(N)=S)ccn1 [Ektebin] | 2400 nM |
| NC(=S)c1ccncc1 | 22300 nM |
